Experimental data from different studies.
Lines come from different studies, so protocols differ.
Target: Inhibitor of nuclear factor kappa-B kinase subunit epsilon (IKBKE, Homo sapiens, UniProt Q14164)
One construct used (Q14164 1-716): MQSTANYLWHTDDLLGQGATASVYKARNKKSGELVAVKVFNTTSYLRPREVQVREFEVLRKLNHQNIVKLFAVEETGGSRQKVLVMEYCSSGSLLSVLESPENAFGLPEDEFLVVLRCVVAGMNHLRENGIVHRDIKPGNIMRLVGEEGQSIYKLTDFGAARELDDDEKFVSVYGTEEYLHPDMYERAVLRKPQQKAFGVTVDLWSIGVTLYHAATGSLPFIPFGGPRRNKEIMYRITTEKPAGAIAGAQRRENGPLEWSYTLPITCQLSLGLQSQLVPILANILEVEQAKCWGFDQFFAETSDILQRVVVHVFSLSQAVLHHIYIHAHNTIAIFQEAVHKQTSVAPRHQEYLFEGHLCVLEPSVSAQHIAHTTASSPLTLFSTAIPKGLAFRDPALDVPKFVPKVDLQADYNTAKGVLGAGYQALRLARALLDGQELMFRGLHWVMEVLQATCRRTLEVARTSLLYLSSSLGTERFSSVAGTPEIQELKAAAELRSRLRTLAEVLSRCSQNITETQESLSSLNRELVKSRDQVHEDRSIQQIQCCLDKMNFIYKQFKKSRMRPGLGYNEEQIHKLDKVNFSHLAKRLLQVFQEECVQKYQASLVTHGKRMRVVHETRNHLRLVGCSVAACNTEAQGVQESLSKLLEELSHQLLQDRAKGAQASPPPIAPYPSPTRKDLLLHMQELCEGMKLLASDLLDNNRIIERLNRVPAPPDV

SMILES | observed | action | technique | tested at | endpoint | result
Cc1cc(O)c(-c2ccc([C@@H](C)CN(C)C)cc2)c2c1[nH]c(=O)c1sccc12 | enzyme activity | inhibitor |  | 0.1 µM | inhibition | -7.74%
COc1ccc2[nH]c3c4[nH]c5ccc(OC)cc5c4c4c(c3c2c1)C(=O)NC4=O | binding |  |  | 1 µM | remaining binding | 48%
CO[C@@H]1[C@H](N(C)C(=O)c2ccccc2)C[C@H]2O[C@]1(C)n1c3ccccc3c3c4c(c5c6ccccc6n2c5c31)C(=O)NC4 | enzyme activity | inhibitor |  | 1 µM | inhibition | 97%
C#Cc1cc(-c2cc(Nc3nc(N[C@@H](C)c4ccc(F)cn4)ncc3Cl)n[nH]2)ccc1C=O | enzyme activity | inhibitor |  | 0.2 µM | inhibition | 14.7%
CC(C)S(=O)(=O)c1ccc2nccc(Nc3ccc4sc(C5CCCC5)nc4c3)c2c1 | enzyme activity | inhibitor |  | 1 µM | activity vs control | 113%
C=CC(=O)N1CCC([C@@H]2CCNc3c(C(N)=O)c(-c4ccc(Oc5ccccc5)cc4)nn32)CC1 | enzyme activity | inhibitor |  | 1 µM | inhibition | 1%
Cc1ccc(NC(=O)c2ccnc(C(F)(F)F)c2)cc1-c1cc(OCCO)nc(N2CCOCC2)c1 | binding |  |  | 1 µM | remaining binding | 94%
CCCCC(=O)Nc1ccc(-c2ccc3ncn(CCC)c(=O)c3c2)cn1 | binding |  | competition with immobilised ligand | 0.5 µM | remaining binding | 93%
